Source: ChEMBL document CHEMBL4138248, “Discovery of naphtho[1,2-d]oxazole derivatives as potential anti-HCV agents through inducing heme oxygenase-1 expression” (Eur J Med Chem, 2018)

How the values were obtained:
[1] = Cytotoxicity against human Ava5 cells assessed as cell viability at 20 uM after 72 hrs by XTT assay relative to control; assay type: cell-based; conditions: read-out: Activity
Outline: (§1)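 XTT viability assay run alongside the antiviral assays. Ava5 cells were plated at 5×10^3 per well and exposed to 20 or 200 μM for 72 h at 37 °C in humidified 5% CO₂. Viability is expressed as % of untreated cells.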

Hepatitis C virus [2] = experiment: Antiviral activity against HCV infected in human Ava5 cells assessed as inhibition of viral RNA replication at 5 uM after 3 days by RT-qPCR method relative to control; assay type: functional, Hepacivirus hominis; conditions: Ava5, 72 h
Outline: (§2)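 Ava5 replicon cells were exposed to 5 or 20 μM for 3 days, starting from 10 mM DMSO stocks diluted in medium. HCV RNA was quantified by RT-qPCR against gapdh and expressed as % inhibition relative to untreated control. Ribavirin was the reference drug. Mean ± SD of three independent experiments.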

[3] = Cytotoxicity against human Ava5 cells assessed as cell viability at 200 uM after 72 hrs by XTT assay relative to control; assay type: cell-based; conditions: read-out: Activity; outline: as §1
[4] = Selectivity index, ratio of CC50 for human Ava5 cells to IC50 for HCV; assay type: toxicity; conditions: read-out: Ratio CC50/IC50
Outline: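 SI = CC50/IC50. CC50 comes from 72 h XTT in […] Ava5 cells. IC50 is the concentration giving 50% inhibition of HCV, measured by RT-qPCR after 3 days in Ava5 cells.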

[5] = Cytotoxicity against human Ava5 cells assessed as decrease in cell viability after 72 hrs by XTT assay; assay type: cell-based
Outline: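 XTT assay on […] Ava5 cells at 5×10^3 per well with serial dilutions for 72 h at 37 °C in 5% CO₂. CC50 is the concentration giving 50% growth inhibition.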

Hepatitis C virus [6] = experiment: Antiviral activity against HCV infected in human Ava5 cells assessed as inhibition of viral RNA replication after 3 days by RT-qPCR method; assay type: functional, organism-based, Hepacivirus hominis; conditions: Ava5, 72 h
Outline: (§3)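 Ava5 cells (Huh-7 hepatoma cells carrying an HCV replicon, grown in DMEM/10% FBS with 1 mg·mL⁻¹ G418) were treated for 3 days with a range of concentrations. HCV RNA was measured by RT-qPCR and normalized to cellular gapdh mRNA. Values are mean ± SD of three independent experiments, each in triplicate.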

Hepatitis C virus [7] = experiment: Antiviral activity against HCV infected in human Ava5 cells assessed as inhibition of viral RNA replication at 20 uM after 3 days by RT-qPCR method relative to control; assay type: functional, Hepacivirus hominis; conditions: Ava5, 72 h; outline: as §2
Hepatitis C virus [8] = experiment: Antiviral activity against HCV Con1 infected in human Ava5 cells assessed as inhibition of viral RNA replication after 3 days by RT-qPCR method; assay type: functional, organism-based, Hepacivirus hominis; conditions: isolate Con1, Ava5, 72 h; outline: as §3
Hepatitis C virus [9] = experiment: Antiviral activity against HCV infected in human Huh7 cells assessed as inhibition of viral RNA replication after 3 days by RT-qPCR method; assay type: functional, organism-based, Hepacivirus hominis; conditions: Huh-7, 72 h

SMILES	viability at 72 h, 20 µM [1] [%]	inhibition at 5 µM (Hepatitis C virus [2]) [%]	viability at 72 h, 200 µM [3] [%]	selectivity ratio [4]	CC50 at 72 h [5] [µM]	IC50 (Hepatitis C virus [6]) [µM]	inhibition at 20 µM (Hepatitis C virus [7]) [%]	EC50 (Hepatitis C virus [8]) [µM]	EC50 (Hepatitis C virus [9]) [µM]
NC(=O)c1ncn([C@@H]2O[C@H](CO)[C@@H](O)[C@H]2O)n1 [RIBAVIRIN]	71.4	31.2	26.8	8.08	106	13.2	65.7	–	–
COc1ccc(N(C)c2cc3oc(-c4ccccc4)nc3c3ccccc23)cc1	83.6	3.4	27.5	–	–	–	3.51	–	–
c1ccc(Nc2cc3oc(-c4ccccc4)nc3c3ccccc23)cc1	87	3.51	25.5	–	–	–	4.28	–	–
COc1ccc(Nc2cc3oc(-c4ccc(OC)cc4)nc3c3ccccc23)cc1	63.4	3.2	28.5	–	–	–	5.6	–	–
COc1ccc(-c2nc3c(cc(Nc4ccccc4)c4ccccc43)o2)cc1	86.3	3.7	68.5	–	–	–	5.31	–	–
Cc1ccc2nc(Nc3ccc([N+](=O)[O-])cc3)sc2c1	–	–	–	–	–	–	–	8	–
COc1ccc(Nc2cc3oc(-c4ccc(Cl)cc4)nc3c3ccccc23)cc1	103	3.2	98.2	–	–	–	35.6	–	–
Clc1ccc(Nc2cc3oc(-c4ccccc4)nc3c3ccccc23)cc1	107	1.2	93	–	–	–	3.53	–	–
CN(c1ccccc1)c1cc2oc(-c3ccco3)nc2c2ccccc12	88.8	2.9	40.6	–	–	–	3.54	–	–
COc1ccc(-c2nc3c(cc(N(C)c4ccc(OC)cc4)c4ccccc43)o2)cc1	73.6	5.6	56.3	–	–	–	8.5	–	–
COc1ccc(N(C)c2cc3oc(-c4ccc(Cl)cc4)nc3c3ccccc23)cc1	94.7	2.4	29.6	–	–	–	2.65	–	–
COc1ccc(N(C)c2cc3oc(-c4ccco4)nc3c3ccccc23)cc1	49.5	2.5	32.3	–	–	–	31.5	–	–
COc1ccc(-c2nc3c(cc(N(C)c4ccccc4)c4ccccc43)o2)cc1	69.2	2.5	54	–	–	–	3.21	–	–
Clc1ccc(-c2nc3c(cc(Nc4ccccc4)c4ccccc43)o2)cc1	99.9	2.5	62.4	–	–	–	3.33	–	–
COc1cc(NCc2cc3ccccc3oc2=O)cc(OC)c1OC	–	–	–	–	–	–	–	–	12
Clc1ccc(Nc2cc3oc(-c4ccco4)nc3c3ccccc23)cc1	83.5	3.2	28.9	–	–	–	4.51	–	–
CN(c1ccccc1)c1cc2oc(-c3ccc(Cl)cc3)nc2c2ccccc12	94.7	4.2	29.6	–	–	–	5.12	–	–
CN(c1ccc(Cl)cc1)c1cc2oc(-c3ccc(Cl)cc3)nc2c2ccccc12	86.4	1.1	30.2	–	–	–	2.56	–	–
COc1ccc(Nc2cc3oc(-c4ccccc4)nc3c3ccccc23)cc1	92.7	75.5	37.1	48.4	158	3.27	86.7	–	–
Clc1ccc(Nc2cc3oc(-c4ccc(Cl)cc4)nc3c3ccccc23)cc1	60.2	8.1	27.5	4.71	83.7	17.8	55.2	–	–
COc1ccc(-c2nc3c(cc(Nc4ccc(Cl)cc4)c4ccccc43)o2)cc1	83.7	4.5	23.4	–	–	–	8.5	–	–
COc1ccc(-c2nc3c(cc(N(C)c4ccc(Cl)cc4)c4ccccc43)o2)cc1	107	2.5	93	–	–	–	6.5	–	–
CN(c1ccccc1)c1cc2oc(-c3ccccc3)nc2c2ccccc12	82.3	1.5	25.5	–	–	–	2.31	–	–
c1ccc(Nc2cc3oc(-c4ccco4)nc3c3ccccc23)cc1	81.2	1.8	31.5	–	–	–	2.53	–	–
CN(c1ccc(Cl)cc1)c1cc2oc(-c3ccco3)nc2c2ccccc12	73	2.7	26.5	–	–	–	3.12	–	–
CN(c1ccc(Cl)cc1)c1cc2oc(-c3ccccc3)nc2c2ccccc12	81	1.2	25.5	–	–	–	1.21	–	–
